Screening data: PubChem, several laboratories
Hits are enriched below; roughly 1.7% of the tested compounds scored in any of these assays.
DNMT1 inh – blocks human DNA methyltransferase DNMT1; inhibition (reported as % activation of signal), % at 10 µM; AID 588458; actives 0.83% (n = 360,000); DNMT1 molecular beacon, Hinp1I cleavage, fluorescence; P26358; in the data active = inhibition above about 50%
SUMO1 PPI mod – modulators of human SUMO1-mediated protein-protein interactions; P63165; SUMO1 binding to a labelled peptide, TR-FRET, 1 h; inhibition, % at 20 µM; actives 0.33% (n = 360,000); in the data active = inhibition above about 37%
STEP block – STEP (human) phosphatase inhibition; P54829; recombinant STEP, OMFP fluorogenic substrate, fluorescence; inhibition, % at 20 µM; actives 0.25% (n = 360,000); AID 588621;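 active = inhibition at 20 µM, scaled per plate between control wells, above about 37%, limit read from the data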;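 note: 0% = DMSO with enzyme and substrate and 100% = substrate only without enzyme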
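Assay system: isolated STEP enzyme / Timing: 20 min at room temperature, dark / Doses: 20 µM, 1% DMSO / Technique: fluorescence intensity, excitation 480 nm, emission 540 nm / Reagent: fluorogenic phosphatase substrate OMFP at 25 µM final / Measure: percent inhibition scaled to no-enzyme and uninhibited-enzyme controls, plate-pattern corrected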
Scp-1 inhibitor – Scp-1 (human) phosphatase inhibition. actives 0.88% (n = 340,000). AID 493091. inhibition, % at 20 µM. Q9GZU7. Recombinant Scp1, phosphopeptide, malachite green phosphate absorbance;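 active = inhibition above about 50% at 20 µM, limit read from the data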;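 note: plate controls were DMSO wells with enzyme for no effect and wells lacking enzyme for full effect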
Target sequence (Q9GZU7 76-261 limits assumed): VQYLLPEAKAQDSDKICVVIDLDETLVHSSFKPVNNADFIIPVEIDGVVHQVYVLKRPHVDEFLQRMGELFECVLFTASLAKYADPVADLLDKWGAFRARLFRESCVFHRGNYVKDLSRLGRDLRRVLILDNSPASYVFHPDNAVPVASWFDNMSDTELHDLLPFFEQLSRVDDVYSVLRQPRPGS
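Test system – truncated SCP-1 phosphatase (76-261aa) · Reagent – Phosphorylated 17-residue peptide substrate · Incubation – 45 min room-temperature reaction, 5 min colour, 30 min stabiliser · Detection – colorimetric phosphate reagent with accelerator and stabiliser, absorbance at 630 nm · Measure – % inhibition at 20 µM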
CASP6 VEID inh – caspase-6 (human) enzyme inhibition; P55212; purified caspase-6, Z-VEID-R110 cleavage fluorescence; inhibition, % at 12.5 µM; actives 0.53% (n = 350,000); AID 686996;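 active = mean inhibition across replicates at least about 35%, with every replicate also reaching that limit, limit read from the data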;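 note: 0% = median of neutral control wells and 100% = no fluorescence left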
Target sequence (P55212 24-179 limits assumed): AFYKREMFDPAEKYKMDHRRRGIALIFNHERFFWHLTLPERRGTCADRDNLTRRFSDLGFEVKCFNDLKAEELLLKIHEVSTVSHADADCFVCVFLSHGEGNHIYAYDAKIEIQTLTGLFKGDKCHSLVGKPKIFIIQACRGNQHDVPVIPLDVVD
Target sequence (P55212 194-293 limits assumed): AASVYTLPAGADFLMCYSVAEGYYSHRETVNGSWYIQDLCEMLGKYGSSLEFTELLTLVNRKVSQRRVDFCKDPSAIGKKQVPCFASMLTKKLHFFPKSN
LMPTP block – LMPTP (human) inhibition; P24666; recombinant LMPTP-A, OMFP fluorogenic substrate, fluorescence intensity; inhibition, % at 20 µM; actives 0.22% (n = 360,000);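 active = compounds that cut the enzyme signal by at least half of the control window in the single-dose screen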;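 note: plate controls were DMSO wells with enzyme plus substrate for no effect and substrate without enzyme for full effect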
Target sequence (P24666 whole entry, looked up): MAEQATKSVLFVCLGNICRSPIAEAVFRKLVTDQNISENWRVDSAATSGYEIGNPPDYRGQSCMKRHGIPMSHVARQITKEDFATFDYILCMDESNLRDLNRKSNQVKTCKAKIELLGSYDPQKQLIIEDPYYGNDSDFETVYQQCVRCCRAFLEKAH
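Test system – LMPTP-A phosphatase enzyme · Quantity – 0.625 nM LMPTP-A final · Reagent – OMFP substrate, 400 µM final · Dosing – one test concentration per compound, 20 µM, with 3% DMSO overall · Timing – 50 min enzyme reaction at room temperature, protected from light · Detection – fluorescence intensity · Controls – substrate-only low control, DMSO enzyme-plus-substrate high control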
* = called active by the depositor; / = not tested or not shown.

SMILES	DNMT1 inh	SUMO1 PPI mod	STEP block	Scp-1 inhibitor	CASP6 VEID inh	LMPTP block
COc1ccc(-c2cc3c(=O)n(CC(=O)NCCCN4CCN(Cc5ccccc5)CC4)ncn3n2)cc1	0	-3	-2	-7	40*	-1
O=c1c2c(nc3cc(-c4ccccc4)[nH]n13)CCS2	-6	0	-1	28	/	-2
CN(C)C1NC(=O)c2cc(-c3ccccc3)sc2N1 (stereo unspecified)	-3	-18	2	-10	/	2
CC(=O)Nc1ccc(N/C=C/C(=O)c2ccc(Br)cc2)cc1	6	2	3	-4	/	-1
COC(=O)Cn1ncc2c(C)n(Cc3ccccc3)c(C)c2c1=O	2	0	-1	-5	1	0
CCOc1ccc(-c2n[nH]c(=S)n2Cc2ccccc2)cc1	0	-1	0	-1	37*	-1
CSc1ccc(C2=C/C(=C3/SC(=S)NC3=O)c3ccccc3O2)cc1	70*	-18	3	-12	-5	2
CSc1ccccc1NC(=O)CN(C)C(=O)COc1cccc2cccnc12	-10	-10	4	-8	45*	2
COC(=O)COc1ccc(C(c2c(C)[nH][nH]c2=O)c2c(C)[nH][nH]c2=O)cc1	-21	-3	0	-6	2	-1
O=C1NN(c2ccccc2)C(=O)/C1=C\c1ccc(-c2cc([N+](=O)[O-])ccc2O)o1	23	-1	46*	87*	29	84*
C[C@@H]1CN([C@@H](C)CO)S(=O)(=O)c2ccc(C3=CCCCC3)cc2O[C@H]1CN(C)C(=O)Cc1ccncc1	/	/	/	/	0	/
O=c1c2cc(F)ccc2sn1-c1ccc(F)cc1	-8	2	2	81*	/	-2
Cc1nc(SC(C)C(=O)c2c(N)n(C)c(=O)n(C)c2=O)c2c(C)c(C)sc2n1 (stereo unspecified)	-1	7	3	-6	49*	1
O=C(COC(=O)c1ccc(S(=O)(=O)N2CCOCC2)cc1)Nc1nc(-c2ccccc2)cs1	5	-2	4	-5	/	-1
O=S(=O)(Nc1ccc(O)c2ccccc12)c1cccs1	-23	-6	-2	-4	53*	2
Fc1ccc(NC(=S)Nc2cccc3cnccc23)cc1	-11	-5	-1	-9	36*	1
COC(=O)c1ccc(NC(=O)C(=O)c2cccn2C)cc1	3	-16	2	-8	0	0
COc1cc(-c2nnc(COC(=O)c3ccc([N+](=O)[O-])o3)o2)cc(OC)c1OC	-2	-20	-1	/	58*	1
COc1ccc(C=NNc2ccc(S(=O)(=O)Nc3ccccc3C(=O)O)cc2[N+](=O)[O-])c(OC)c1	13	56*	6	-5	0	52*
O=C(O)c1ccccc1NS(=O)(=O)c1ccc(NN=Cc2ccccc2F)c([N+](=O)[O-])c1	-8	2	3	44	41*	4
COc1ccc(NC(=O)N(C)C[C@H]2Oc3ccc(NC(=O)CCCN(C)C)cc3C(=O)N([C@H](C)CO)C[C@@H]2C)cc1	/	/	/	/	-5	/
CCOC(=O)C1=C(C)c2ccccc2OC1(CC)C(=O)OCC (stereo unspecified)	0	-2	0	-7	0	0
O=C(O)CN1C(=O)/C(=C\c2cccc(OCc3ccc(Cl)cc3Cl)c2)SC1=S	46	25	30	13	60*	10
CC(=O)Nc1ccc(C(=O)Nc2nc(-c3cccnc3)cs2)cc1	-4	60*	12	8	-1	6
CC(C)(C)C(=O)N1CCN(c2ccc([N+](=O)[O-])c(NCC3CCCO3)c2)CC1 (stereo unspecified)	-1	-36	2	-1	-2	1
SMILES	DNMT1 inh	SUMO1 PPI mod	STEP block	Scp-1 inhibitor	CASP6 VEID inh	LMPTP block
CC(C)Cc1ccc(S(=O)(=O)N2CCN(c3ccccn3)CC2)cc1	1	1	1	0	3	-1
O=C(OCC(=O)c1ccc[nH]1)c1ccc([N+](=O)[O-])cc1	-7	-34	-2	-2	0	1
Cc1ccc2nc(N3C(=O)C(O)=C(C(=O)c4ccc(C)o4)C3c3ccco3)sc2c1 (stereo unspecified)	36	-5	5	4	48*	10
C=C1N(C)c2cc([N+](=O)[O-])c(N)cc2C1(C)C	-4	-23	2	-7	4	10
NS(=O)(=O)c1ccc(N=C2C(=O)Nc3ccccc32)cc1	-1	-29	-2	-3	1	-1
Clc1ccc(C=Cc2ccccn2)c(Cl)c1	-2	-21	1	-5	0	1
Cc1cc(C)cc(NC(=S)/N=C(\N)Nc2nc(C)c3ccccc3n2)c1	-7	-3	5	-1	0	1
CCOc1ccc2nc(SCC(=O)NC(=O)NCc3ccco3)sc2c1	-6	2	-1	-7	/	4
NNc1ccc([N+](=O)[O-])c2[nH][nH]c(=O)c12	85*	99*	96*	/	94*	84*
COc1ccc(CN2C(=O)C(CC(=O)NCCCN(C)C)CC(C(=O)N3CCCCCC3)=C2C)cc1 (stereo unspecified)	/	0	/	/	-21	-6
O=[N+]([O-])c1ccc(Nc2ccccc2)c2nonc12	-10	-90	8	-11	8	16
CSc1ccc(/C=N/Nc2cccc(C(=O)O)c2)cc1	105*	70*	60*	81*	/	14
COc1ccc(C(CNC(=O)COc2ccccc2C)N2CCCCC2)cc1 (stereo unspecified)	0	0	0	1	-3	0
O=C(N/N=C/c1coc2ccccc2c1=O)c1cc(Br)ccc1O	1	9	-5	6	43*	0
O=C(O)CN1C(=O)/C(=C\c2cc(Br)ccc2OCc2ccccc2F)SC1=S	22	16	6	2	38*	4
C[C@@H]1CN([C@H](C)CO)C(=O)c2cc(NC(=O)CCN3CCOCC3)ccc2O[C@@H]1CN(C)C(=O)Nc1ccc(C(F)(F)F)cc1	/	/	/	/	0	/
Cn1nnnc1SCC1=C(C(=O)O)N2C(=O)[C@@H](NC(=O)[C@H](O)c3ccccc3)[C@H]2SC1	88*	35	28	90*	/	1
COc1ccc(C(=O)NNC(=O)c2ccccn2)cc1	0	0	0	-8	0	-2
C[C@H](CO)N1C[C@H](C)[C@@H](CN(C)Cc2ccc(-c3ccccc3)cc2)Oc2ccc(NS(=O)(=O)c3cccs3)cc2C1=O	/	/	/	/	0	/
O=C1Nc2ccccc2O/C1=C\c1ccccc1Br	3	-5	0	-13	-1	0
CO[C@@H]1CN(C)C(=O)c2ccc(NC(=O)C3CC3)cc2OC[C@@H](C)N(C(=O)Cc2ccccn2)C[C@H]1C	/	/	/	/	39*	/
